{"source": "ChEMBL document CHEMBL1153564", "about": "(Antimicrob Agents Chemother, 2008)", "key": {"Candida albicans [1]": {"test_system": "Candida albicans", "experiment": "Antifungal activity against Candida albicans 98-210 infected in neutropenic ICR/Swiss mouse candidiasis model assessed as fungal count per kidney administered 2 hrs postinfection measured up to 48 hrs", "format": "functional", "outline": "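Untreated neutropenic mice infected via the tail vein (inoculum about 6.1 log10 CFU/ml, 0.1 ml). Growth is the rise in kidney CFU over 48 h. Kidneys were homogenised, serially diluted 1:10 and plated on SDA for 24 h at 35°C. Mean of three mice.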"}, "Candida albicans [2]": {"test_system": "Candida albicans", "experiment": "Antifungal activity against Candida albicans K-1 infected in neutropenic ICR/Swiss mouse candidiasis model assessed as suppression of fungal regrowth at 20 mg/kg, ip administered 2 hrs postinfection as single dose by time-kill assay", "format": "functional, organism-based", "parameters": "dose 20 mg/kg", "outline": "(§1)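 Single ip dose (20, 5 or 1.25 mg/kg) given 2 h after iv infection of neutropenic mice with K-1. Three treated and three control mice were sampled at intervals over 96 h for kidney CFU. PAFE is the time for treated burden to rise 1 log10 after serum levels fall below MIC, minus the same time in controls. Free drug was taken as 1%.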"}, "Nakaseomyces glabratus [3]": {"test_system": "Nakaseomyces glabratus", "experiment": "Antifungal activity against Candida glabrata 5592 infected in neutropenic ICR/Swiss mouse candidiasis model assessed as dose required for 1-log10 reduction in […] per kidney administered intraperitoneally every 24 hrs up to 4 days measured per 24 hrs", "format": "functional", "outline": "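Neutropenic mouse disseminated candidiasis, with i.p. therapy starting 2 h after i.v. infection. Five total doses of 0.078–20 mg/kg/24 h were given q24h for 4 days, three mice per dose. Kidney CFU were counted at the end and compared with untreated controls. The dose giving a 1 log10 CFU/kidney reduction was derived from the sigmoid Hill dose–effect model.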"}, "Candida albicans [4]": {"test_system": "Candida albicans", "experiment": "Antifungal activity against Candida albicans K-1 infected in neutropenic ICR/Swiss mouse candidiasis model assessed as reduction of […] in kidney at 20 mg/kg, ip administered 2 hrs postinfection as single dose measured within 1 to 4 hrs post dosing by time-kill assay", "format": "functional, organism-based", "parameters": "dose 20 mg/kg", "outline": "as §1"}, "Nakaseomyces glabratus [5]": {"test_system": "Nakaseomyces glabratus", "experiment": "Antifungal activity against Candida glabrata 5592 assessed as complete growth inhibition after 24 hrs by CLSI end point method", "format": "functional", "conditions": "Nakaseomyces glabratus, 5592, 24 h", "outline": "(§2)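 Two end points were read against the drug-free control well: partial growth inhibition (the CLSI end point) and complete inhibition. Run in duplicate on four separate occasions; the value is the mean. Drug stock was made in DMSO and diluted in 0.9% NaCl.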"}, "Candida albicans [6]": {"test_system": "Candida albicans", "experiment": "Antifungal activity against Candida albicans 580 assessed as partial growth inhibition after 24 hrs by CLSI end point method", "format": "functional", "conditions": "Candida albicans, 580, 24 h", "outline": "(§3)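 CLSI M27-A2 broth dilution. Two end points read against the drug-free control well: partial inhibition (CLSI end point) and complete inhibition. Run in duplicate on four separate occasions; value is the mean. Drug stock in DMSO, diluted in 0.9% NaCl.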"}, "Nakaseomyces glabratus [7]": {"test_system": "Nakaseomyces glabratus", "experiment": "Antifungal activity against Candida glabrata 5376 infected in neutropenic ICR/Swiss mouse candidiasis model assessed as dose required to maintain […] of 3.71 +/- 0.21 log10CFU per kidney administered intraperitoneally every 48 hrs up to 4 days measured per 96 hrs"}, "Nakaseomyces glabratus [8]": {"test_system": "Nakaseomyces glabratus", "experiment": "Antifungal activity against Candida glabrata 5376 infected in neutropenic ICR/Swiss mouse candidiasis model assessed as prolongation of fungal growth suppression at 20 mg/kg, ip administered 2 hrs postinfection as single dose by time-kill assay", "format": "functional", "conditions": "route intraperitoneal", "outline": "(§4)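 Neutropenic mice were infected i.v. and 2 h later given a single i.p. dose (1.25, 5 or 20 mg/kg). Groups of three treated and three control mice were killed at intervals over 96 h, and kidney CFU were counted on SDA (limit 100 CFU/ml). The post-antifungal effect is t − c: the time for a 1 log10 CFU/kidney increase once serum levels fall below the MIC in treated mice, minus the same time in controls.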"}, "Nakaseomyces glabratus [9]": {"test_system": "Nakaseomyces glabratus", "experiment": "Antifungal activity against Candida glabrata 5376 infected in neutropenic ICR/Swiss mouse candidiasis model assessed as reduction of […] in kidney at 5 mg/kg, ip administered 2 hrs postinfection as single dose measured after 96 hrs post dosing by time-kill assay", "format": "functional, organism-based", "parameters": "dose 5 mg/kg", "outline": "as §4"}, "Candida albicans [10]": {"test_system": "Candida albicans", "experiment": "Antifungal activity against Candida albicans 98-17 infected in neutropenic ICR/Swiss mouse candidiasis model assessed as dose required to maintain […] of 3.81 +/- 0.33 log10CFU per kidney administered intraperitoneally every 24 hrs up to 4 days measured per 24 hrs", "format": "functional", "outline": "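Neutropenic mice (cyclophosphamide sc on days −4, −1 and +2) were infected iv 2 h before therapy. Five total doses from 0.078 to 20 mg/kg/24 h were given ip q24h for 4 days, three mice per regimen. Kidney CFU were measured at the end of therapy. Static and 1-log-kill doses were derived from a Hill sigmoid dose-effect fit.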"}, "Candida albicans [11]": {"test_system": "Candida albicans", "experiment": "Antifungal activity against Candida albicans 98-17 assessed as complete growth inhibition after 24 hrs by CLSI end point method", "format": "functional", "conditions": "98-17, 24 h", "outline": "as §3"}, "Nakaseomyces glabratus [12]": {"test_system": "Nakaseomyces glabratus", "experiment": "Antifungal activity against Candida glabrata 5376 infected in neutropenic ICR/Swiss mouse candidiasis model assessed as […] burden per kidney administered intraperitoneally every 24 hrs up to 4 days measured per 96 hrs", "format": "functional", "conditions": "Nakaseomyces glabratus, 5376, Kidney, ip", "outline": "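Neutropenic ICR/Swiss mice infected i.v. with the strain; therapy began 2 h later. Total doses of 1.25–320 mg/kg/96 h were given i.p. as 1, 2, 4 or 6 doses (q96h, q48h, q24h, q16h), three mice per regimen. Kidney CFU were counted after 4 days. Effect is the change from untreated controls at the end of therapy.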"}, "Nakaseomyces glabratus [13]": {"test_system": "Nakaseomyces glabratus", "experiment": "Antifungal activity against Candida glabrata after 24 hrs by broth microdilution method", "format": "functional", "outline": "as §2"}, "Nakaseomyces glabratus [14]": {"test_system": "Nakaseomyces glabratus", "experiment": "Antifungal activity against Candida glabrata 35315 infected in neutropenic ICR/Swiss mouse candidiasis model assessed as dose required to maintain […] burden of 1.83 +/- 0.54 log10CFU per kidney administered intraperitoneally every 24 hrs up to 4 days measured per 24 hrs", "format": "functional"}, "Candida albicans [15]": {"test_system": "Candida albicans", "experiment": "Antifungal activity against Candida albicans K-1 infected in neutropenic ICR/Swiss mouse candidiasis model assessed as dose required for 1-log10 reduction in […] per kidney administered intraperitoneally every 24 hrs up to 4 days measured per 24 hrs", "format": "functional"}, "Nakaseomyces glabratus [16]": {"test_system": "Nakaseomyces glabratus", "experiment": "Antifungal activity against Candida glabrata 513 infected in neutropenic ICR/Swiss mouse candidiasis model assessed as fungal count per kidney administered 2 hrs postinfection measured up to 48 hrs", "format": "functional", "outline": "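Female ICR/Swiss mice (23–27 g) made neutropenic with cyclophosphamide s.c. (150 mg/kg day −4, 100 mg/kg day −1, 100 mg/kg day +2). Infected by tail vein with 0.1 ml inoculum (~6.1 log10 CFU/ml). Kidneys of untreated mice were homogenised and plated on SDA for 24 h at 35°C. Growth over 48 h is given as log10 CFU/kidney.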"}, "Candida albicans [17]": {"test_system": "Candida albicans", "experiment": "Antifungal activity against Candida albicans K-1 infected in neutropenic ICR/Swiss mouse candidiasis model assessed as dose required to maintain […] of 3.90 +/- 0.15 log10CFU per kidney administered intraperitoneally every 48 hrs up to 4 days measured per 96 hrs", "format": "functional", "outline": "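Neutropenic mice were infected iv with C. albicans K-1 2 h before therapy. Total doses of 1.25, 5, 20, 80 and 320 mg/kg/96 h were split into 1, 2, 4 or 6 ip doses (q96h, q48h, q24h, q16h), three mice per regimen. Effect is the log10 CFU/kidney relative to untreated controls at 96 h. Static and 1-log doses were taken from a Hill model fit.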"}, "Candida albicans [18]": {"test_system": "Candida albicans", "experiment": "Antifungal activity against Candida albicans 98-210 assessed as complete growth inhibition after 24 hrs by CLSI end point method", "format": "functional", "conditions": "98-210, 24 h", "outline": "as §3"}}, "note": "The source made the active and inactive calls. The rule behind the calls is not given here. Starred links: 1 amine or outer side, 2 acyl side, 3 side chain; linkers in the order of their positions; H or OH if unused. Positions of bridges follow the written chain, without caps; N, C: chain ends. Non-standard residues stand in square brackets, D forms with d. Residues, ends and D or L forms follow the SMILES beside them. *: point of attachment. pTerphenylCO(4''-OnC5H11) = CCCCCOc1ccc(-c2ccc(-c3ccc(C(=O)*)cc3)cc2)cc1; Orn(4R-OH,5R-OH) = O=C([C@H](C[C@@H](O)[C@@H](O)N[*:3])N[*:1])[*:2]; hTyr(3S-OH,4S-OH) = N[C@H](C(=O)O)[C@H](O)[C@@H](O)c1ccc(O)cc1; Pro(3S-OH,4S-Me) = C[C@H]1CN[C@H](C(=O)O)[C@H]1O; Hyp = O=C(O)[C@@H]1C[C@@H](O)CN1"}
{"smiles": "CCCCCOc1ccc(-c2ccc(-c3ccc(C(=O)N[C@H]4C[C@@H](O)[C@@H](O)NC(=O)[C@@H]5[C@@H](O)[C@@H](C)CN5C(=O)[C@H]([C@@H](C)O)NC(=O)[C@H]([C@H](O)[C@@H](O)c5ccc(O)cc5)NC(=O)[C@@H]5C[C@@H](O)CN5C(=O)[C@H]([C@@H](C)O)NC4=O)cc3)cc2)cc1", "note": "[ANIDULAFUNGIN] ({pTerphenylCO(4''-OnC5H11)}-[Orn(4R-OH,5R-OH)]T[Hyp][hTyr(3S-OH,4S-OH)]T[Pro(3S-OH,4S-Me)]; lactam 1-C)", "values": [{"measurement": "log10cfu", "setting": "Candida albicans [1]", "value": 3.5}, {"measurement": "Activity", "setting": "Candida albicans [2]", "value": "Active"}, {"measurement": "Activity", "setting": "Nakaseomyces glabratus [3]", "value": 11.8, "unit": "mg/kg"}, {"measurement": "Activity", "setting": "Candida albicans [4]", "value": "Active"}, {"measurement": "MIC", "setting": "Nakaseomyces glabratus [5]", "value": 0.12, "unit": "µg/mL"}, {"measurement": "MIC", "setting": "Candida albicans [6]", "value": 0.015, "unit": "µg/mL"}, {"measurement": "Activity", "setting": "Nakaseomyces glabratus [7]", "value": 15.3, "unit": "mg/kg"}, {"measurement": "Activity", "setting": "Nakaseomyces glabratus [8]", "value": 67, "unit": "h"}, {"measurement": "Activity", "setting": "Nakaseomyces glabratus [9]", "value": "Active"}, {"measurement": "Activity", "setting": "Candida albicans [10]", "value": 1.15, "unit": "mg/kg"}, {"measurement": "MIC", "setting": "Candida albicans [11]", "value": 0.12, "unit": "µg/mL"}, {"measurement": "ED50", "setting": "Nakaseomyces glabratus [12]", "value": 15.9, "unit": "mg/kg"}, {"measurement": "MIC90", "setting": "Nakaseomyces glabratus [13]", "value": 0.12, "unit": "µg/mL"}, {"measurement": "Activity", "setting": "Nakaseomyces glabratus [14]", "value": 6.4, "unit": "mg/kg"}, {"measurement": "Activity", "setting": "Candida albicans [15]", "value": 2, "unit": "mg/kg"}, {"measurement": "log10cfu", "setting": "Nakaseomyces glabratus [16]", "value": 2.43}, {"measurement": "Activity", "setting": "Candida albicans [17]", "value": 5.01, "unit": "mg/kg"}, {"measurement": "MIC", "setting": "Candida albicans [18]", "value": 0.06, "unit": "µg/mL"}]}
